Screens from PubChem.
HSF-1 act: HSF-1 activators, primary screen, NIH3T3-HGL cells, MG132 stress, luminescence, single point; AID 504408, 2011; 1.7% of 300,000 active; activation, % at 9 µM; NIH3T3-HGL HSF-1 luciferase reporter, 8 h; 100% = twice DMSO control signal;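 active = mean replicate activation of at least 50% with a set share of replicates each reaching 50%; inconclusive = only one of those two conditions met; inactive = mean below 50% and too few replicates reaching it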;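 note: 0% = median of the neutral control wells and 100% = twice that signal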
HSF1 inh: HSF1 inhibitors in luciferase reporter cells, primary screen, cell-based, NIH3T3, luminescence | NIH3T3-HGL HSE-luciferase, MG132-induced, luminescence 8 h; stronger effect = lower value | activity change, negative = inhibition, % at 7.5 µM (by protocol) | 0.77% of 300,000 active | AID 2098, 2009;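 active = more than half of replicate wells show activity change below -50%, luminescence cut by over half; inconclusive = some wells, but at most half, below -50%; inactive = no replicate well below -50%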;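 note: luciferase reports HSF-1 transcriptional activity via heat shock element; 0% = median of DMSO wells and -100% = zero luminescence signal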
CHT PAM: CHT positive allosteric modulators, primary screen, cell-based, membrane potential dye, choline EC20; B-score at 10 µM; 0.49% of 310,000 active; CHT-expressing cells; stronger effect = higher value; LV-AA mutant CHT in HEK293 cells; High affinity choline transporter 1 (Homo sapiens), Q9GZV3;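 active = initial fluorescence not abnormally high and integrated response B-score, plate-corrected, over 3 SD above library mean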
CHT inh: inhibitors of human choline transporter CHT; High affinity choline transporter 1 (Homo sapiens), Q9GZV3; CHT-expressing cells, membrane potential dye, choline response; stronger effect = lower value; B-score at 10 µM; 0.86% of 310,000 active; AID 488975, 2010;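 active = B-score over 3 SD under the library average, and starting fluorescence ratio not unusually high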;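 note: choline stimulus applied at its EC90 after an EC20 pre-addition; B-score computed on integrated fluorescence ratio after choline addition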
Hep lipid drop: inhibitors of hepatocyte lipid droplet formation, primary screen, imaging, high-throughput imaging, BODIPY stain; AML12 mouse hepatocytes, oleate lipid droplets; inhibition, % at 6.5 µM; 0.4% of 240,000 active; AID 1656, 2009;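 active = lipid droplet intensity inhibited by at least 50%, with more than 500 cells counted; inconclusive = wells with under 300 cells, treated as cytotoxic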
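Test system: AML12 hepatocytes (mouse); reagent: oleate loading, 100 µM; dosing: one dose, 6.5 µM compound; incubation: overnight exposure; signal: fluorescence imaging, 20x objective, two fields per well; read-out basis: % inhibition of corrected integrated BODIPY droplet signal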
PHOSPHO1 inh: PubChem AID 1565 | Phosphoethanolamine/phosphocholine phosphatase (Homo sapiens), Q8TCT1 | recombinant PHOSPHO1, absorbance phosphatase assay | inhibition, % at 13.3 µM | 1.1% of 290,000 active; in the data active = inhibition above about 60%
Target sequence (Q8TCT1 whole entry, looked up): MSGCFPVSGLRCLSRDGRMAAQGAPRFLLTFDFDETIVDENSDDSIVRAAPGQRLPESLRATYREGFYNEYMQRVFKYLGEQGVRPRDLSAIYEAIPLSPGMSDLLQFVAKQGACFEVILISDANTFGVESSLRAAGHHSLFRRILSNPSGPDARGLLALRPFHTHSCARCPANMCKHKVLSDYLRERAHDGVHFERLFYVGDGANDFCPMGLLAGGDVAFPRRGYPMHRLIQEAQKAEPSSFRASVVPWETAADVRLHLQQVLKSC
CHT act confirm: CHT activators, confirmation, cell-based, membrane potential dye, duplicate. shares compounds with CHT PAM. CHT-expressing cells, membrane potential dye fluorescence (FDSS); % of choline EC20–EC90 response window; HEK293 expressing CHT LV-AA mutant; choline added at its EC20. activation, % at 10 µM. 91% of 2,500 active;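 active = primary screen active, with duplicate mean activation above negative control mean plus 3 SD, cut at about 11% in these data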
HEK293 MP dye: membrane potential response in parental HEK293 cells, counter-screen for CHT activator project, cell-based, membrane potential dye | shares compounds with CHT PAM | membrane potential dye fluorescence (FDSS); measured after EC20 choline addition | ratio readout change at 10 µM, hits read low | 62% of 2,500 active | AID 623908, 2012;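 active = duplicate-averaged ratio beyond 3 SD from buffer wells, up or down, though filed actives are nearly all decreases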
* hit, by the source's call; i = inactive; ? = inconclusive; . = no result given. Most compounds without a hit are left out; they make up all but 4.9% or so of the library.

SMILES | HSF-1 act | HSF1 inh | CHT PAM | CHT inh | Hep lipid drop | PHOSPHO1 inh | CHT act confirm | HEK293 MP dye
O=Cc1cccc(Oc2ccc([N+](=O)[O-])cc2[N+](=O)[O-])c1 | 2 | 9 | i | i | -7 | -16 | . | .
COc1ccc(Nc2nc(N)nc(CCl)n2)cc1 | -24 | -27 | i | i | 9 | 42 | . | .
C#CCOCCOCCOCCNc1nc(N2CCN(C(=O)[C@H](CCCCN)n3cc([C@@H](N)C(C)CC)nn3)CC2)nc(N2CCN(C(=O)[C@H](CCCCN)n3cc([C@@H](N)CC(C)C)nn3)CC2)n1 (some centres not stated) | 5 | -3 | 6.5* | i | -10 | 22 | 38* | -37*
Cc1cc(C)n2[nH]c(=O)c(N=Nc3ccc(S(N)(=O)=O)cc3)c2n1 | 3 | -4 | 9.2* | i | 12 | 33 | 70* | -81*
Cc1ccc(S(=O)(=O)N(C)C)cc1NC(=S)NC(=O)C12CC3CC(CC(C3)C1)C2 | -9 | -6 | i | i | 16 | -19 | 3 | i
COc1cc(-c2noc(C)c2/C=C/c2ccc(N)cc2)cc(OC)c1OC | -31 | -22 | 10* | i | . | -36 | 42* | i
O=C(Nc1ccccc1N1CCCC1)C1CCN(S(=O)(=O)c2ccccc2C(F)(F)F)CC1 | 23 | 6 | i | i | . | . | . | .
COc1ccccc1NC(=O)CNC(c1ccccc1)c1ccccc1 | 3 | 1 | 7.5* | i | 14 | 39 | 44* | i
Cc1ccccc1NS(=O)(=O)c1ccc(C(=O)N2CCN(S(=O)(=O)c3ccccc3)CC2)cc1 | -4 | -4 | i | i | . | . | . | .
CN1CCN(CCCNC(=O)c2cn(C)c3ccc(S(=O)(=O)N(C)C)cc3c2=O)CC1 | . | . | 6.9* | i | . | 6 | 41* | -23*
COC(=O)C1=C(C)NC(=O)/C1=C\c1ccco1 | -15 | -5 | i | i | . | 13 | . | .
COc1ccc(N2CCN(C(=O)C(CCSC)N=C3NS(=O)(=O)c4ccccc43)CC2)cc1 (configuration not stated) | 12 | 5 | i | i | -1 | -37 | . | .
COC(=O)c1ccc(N2CCN(C)CC2)c(NC(=O)COc2ccc(OC)cc2)c1 | 10 | 1 | 9.2* | i | . | 3 | 69* | -65*
Cc1ccc(S(=O)(=O)N2CCOC2C(Cl)(Cl)Cl)cc1 (configuration not stated) | -20 | -5 | i | i | 0 | 14 | . | .
Cc1cc(N2CCC(C(=O)N3CCN(c4cccc(C)c4C)CC3)CC2)n2ncnc2n1 | -9 | -8 | i | i | . | 20 | . | .
N#Cc1c(N)sc2c1CCN(CCc1ccccc1)C2 | -1 | -5 | i | i | 2 | 2 | 30* | -41*
Cc1nnc(Sc2cc(C(=O)NCCCN(C)Cc3ccccc3)c3ccccc3n2)s1 | -9 | -2 | 6.5* | i | -17 | -4 | 24* | -29*
COc1ccc(C(=O)Nc2ccccc2C(=O)NCc2cccnc2)cc1 | -3 | -3 | i | i | 14 | 41 | . | .
Cc1cc(N)n2nc(C(F)(F)F)nc2n1 | 12 | 1 | i | i | 6 | 27 | . | .
CN1CCc2c(sc(NC(=O)c3ccc(S(=O)(=O)N4CCOCC4)cc3)c2C(N)=O)C1 | -26 | -6 | 6.6* | i | -5 | 23 | 67* | -63*
CCOC(=O)c1sc2nc(SCC#N)n(CCCN3CCCC3=O)c(=O)c2c1C | 12 | 6 | i | i | -3 | 20 | 21* | i
CCOC(=O)c1sc(Nc2ccccc2Cl)nc1C | 46 | 26 | i | i | -2 | 32 | . | .
Cn1c(C(=O)NC2CCCCCC2)cc2c(=O)n(C)c3ccccc3c21 | 13 | 7 | i | i | . | -9 | . | .
Oc1ccc(/C=N/Nc2cc(N3CCOCC3)nc(N3CCOCC3)n2)cc1O | 1 | -10 | 7.1* | i | -7 | -13 | 47* | -62*
O=C1CC(c2ccco2)Cc2nc(Nc3nc(-c4ccccc4)c4ccccc4n3)ncc21 (configuration not stated) | 0 | 1 | i | i | . | 9 | . | .
SMILES | HSF-1 act | HSF1 inh | CHT PAM | CHT inh | Hep lipid drop | PHOSPHO1 inh | CHT act confirm | HEK293 MP dye
O=[N+]([O-])c1ccc(C[n+]2cccc3ccccc32)cc1 | 3 | -3 | 8.1* | i | 32 | -21 | 47* | -46*
Oc1ccc(-c2nc3cnccn3c2Nc2ccc3c(c2)OCCO3)cc1 | 64* | 53 | 8.3* | i | . | 22 | 6 | i
CS(=O)(=O)c1ccc(NC(=O)c2cccc(S(=O)(=O)N3CCN(Cc4ccccc4)CC3)c2)cc1 | 0 | 2 | i | i | -6 | 42 | . | .
C[n+]1ccc(C(=O)NCCC[N+](C)(C)C)cc1/C=N/O | -11 | 0 | 7.3* | i | 4 | 8 | 44* | -31*
Cc1c(NP(=O)(c2ccc(Br)cc2)c2ccc(Br)cc2)c(=O)n(-c2ccccc2)n1C | 21 | 10 | i | i | -26 | -9 | . | .
O=C(c1ccc(COc2ccccc2[N+](=O)[O-])o1)N1CCCCC1 | 22 | 15 | i | i | . | 18 | . | .
N#CC(C#N)=c1ccc2c(c1)NC1(CCCCC1)N=2 | 8 | 1 | 6.4* | i | . | 8 | 51* | -64*
CCOc1ccc(NC(=O)c2ccco2)cc1 | 19 | 18 | i | i | 14 | 0 | . | .
Cc1cccc(C)c1OCC(=O)Nc1cccc(-c2nnc(-c3ccccc3)o2)c1 | 1 | -8 | i | i | . | 11 | 29* | i
Cn1c(N)c(C(C[N+](=O)[O-])c2c(F)cccc2Cl)c(=O)n(C)c1=O (configuration not stated) | 7 | 7 | i | i | -6 | 29 | . | .
CCN(CC)S(=O)(=O)c1cc(C(=O)OCC(=O)Nc2cccc(S(=O)(=O)N(C)C)c2)ccc1F | 8 | -4 | 15* | i | 6 | -4 | 22* | i
CCN1CCN(C(=S)NC(=O)c2cccs2)CC1 | -10 | -3 | i | i | . | 36 | . | .
CCCCCCCn1c2c(c(=N)c3ccccc31)CCC2 | 6 | -11 | 17* | i | -126 | -43 | 75* | -43*
COc1ccc2c(c1)CCCN2C(N)=Nc1ccc(Cl)cc1 | -22 | -2 | 6.3* | i | -1 | 0 | 16* | i
COc1ccc(-n2c(-c3ccc(Br)cc3)c[n+]3c2CCCCC3)cc1 | -6 | -8 | 11* | i | 4 | 68* | 62* | i
CCOC(=O)/C(C#N)=C/c1c(N2CCN(CC)CC2)nc2c(C)cccn2c1=O | 20 | 4 | i | i | 12 | 6 | 52* | -50*
COc1ccc(Nc2nccc(N(C)C)c2C#N)cc1 | -2 | -2 | i | i | -1 | 20 | 50* | -42*
